This is a sample that favours compounds with a hit; in the whole collection about 4.1% have one here.
hERG protect = compounds protecting human hERG from proarrhythmic drug block | 310,000 compounds, 0.51% hits | CHO-hERG, FluxOR thallium flux, dofetilide IC70 present | Q12809 | activation (rescue from dofetilide block), less the hit threshold, % at 10 µM | AID 1511;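 active = activation above the mean of controls blocked by dofetilide plus 5 SD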;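 note: thallium influx through hERG after potassium depolarization seen as dye fluorescence rise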
Target sequence (Q12809 whole entry, looked up): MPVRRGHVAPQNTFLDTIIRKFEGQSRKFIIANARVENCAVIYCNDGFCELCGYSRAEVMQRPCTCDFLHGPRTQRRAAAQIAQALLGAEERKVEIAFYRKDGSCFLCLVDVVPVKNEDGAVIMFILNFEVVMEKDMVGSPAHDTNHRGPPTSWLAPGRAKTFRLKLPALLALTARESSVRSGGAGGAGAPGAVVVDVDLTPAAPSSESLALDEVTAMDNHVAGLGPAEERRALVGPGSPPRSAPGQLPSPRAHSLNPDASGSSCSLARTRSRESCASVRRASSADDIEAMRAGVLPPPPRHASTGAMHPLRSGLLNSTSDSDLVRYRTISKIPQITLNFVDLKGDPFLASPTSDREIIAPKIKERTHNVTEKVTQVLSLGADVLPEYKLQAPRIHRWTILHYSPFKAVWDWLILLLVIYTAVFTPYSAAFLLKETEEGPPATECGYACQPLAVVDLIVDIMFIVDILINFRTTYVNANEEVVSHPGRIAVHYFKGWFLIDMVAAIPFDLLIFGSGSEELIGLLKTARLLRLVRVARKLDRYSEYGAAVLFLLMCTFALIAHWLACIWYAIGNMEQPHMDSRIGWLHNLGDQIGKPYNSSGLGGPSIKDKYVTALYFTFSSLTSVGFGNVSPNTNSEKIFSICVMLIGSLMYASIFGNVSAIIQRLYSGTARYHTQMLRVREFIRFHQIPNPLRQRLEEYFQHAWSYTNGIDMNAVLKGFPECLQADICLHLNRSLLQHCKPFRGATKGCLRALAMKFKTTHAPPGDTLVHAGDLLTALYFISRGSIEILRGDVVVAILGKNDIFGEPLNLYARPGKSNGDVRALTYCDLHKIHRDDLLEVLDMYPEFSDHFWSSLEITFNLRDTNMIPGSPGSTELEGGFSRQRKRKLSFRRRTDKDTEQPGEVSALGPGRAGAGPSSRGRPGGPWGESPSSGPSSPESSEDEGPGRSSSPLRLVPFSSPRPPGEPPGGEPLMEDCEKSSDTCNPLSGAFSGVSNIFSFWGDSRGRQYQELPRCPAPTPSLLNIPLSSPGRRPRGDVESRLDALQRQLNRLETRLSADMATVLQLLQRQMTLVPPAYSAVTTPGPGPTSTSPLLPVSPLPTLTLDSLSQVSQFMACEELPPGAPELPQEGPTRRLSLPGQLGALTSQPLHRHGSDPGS
KCNQ1 pot = potentiates or activates the human KCNQ1 potassium channel | B-score at 10 µM | AID 2648 | CHO-K1 KCNQ1, thallium flux FluxOR fluorescence; stronger effect = higher value | 310,000 compounds, 0.35% hits | P51787;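 active = fluorescence ratio B-score, a plate-corrected score, at least three library SD, with initial intensity B-score within 5 SD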
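Assay system: CHO-K1 cells stably expressing KCNQ1. Medium: assay buffer for compound exposure, DMSO matched across wells. Timing: 37 °C overnight plating, 90-min dark dye load, 20-min compound pretreatment. Signal: kinetic FluxOR fluorescence, 10 s baseline plus 110 s post-stimulus.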
KCC2 mod = modulates chloride dependent transport by human KCC2 | KCC2 cells, thallium flux FluoZin-2 fluorescence | B-score of Tl+ flux slope (higher = more flux/activation; lower = inhibition) at 10 µM | 190,000 compounds, 2.2% hits | AID 1456;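 active = thallium flux slope and its plate-corrected score both differing from the plate sample mean at a set confidence after two filtering rounds, in either direction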;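 note: slope of fluorescence scaled to starting intensity during 10 to 20 s after thallium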
KCNQ1 inh = blocks the human KCNQ1 potassium channel. B-score at 10 µM. P51787. CHO-K1 KCNQ1, FluxOR thallium flux fluorescence; stronger effect = higher value. 310,000 compounds, 1.3% hits;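 active = compounds whose thallium flux B-score, printed positive for inhibition, exceeds three library SD while starting fluorescence stays within three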;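 note: channel opened by potassium depolarization with thallium stimulus after 20 min compound exposure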
KCNK9 inh = blocks the human KCNK9 two-pore domain potassium channel | Q9NPC2 | 310,000 compounds, 1.2% hits | HEK293 KCNK9, FluxOR thallium flux fluorescence; stronger effect = lower value | B-score at 10 µM;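 active = ratio B-score over 3 SD below the library mean, with starting fluorescence within 5 SD of its mean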;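 note: negative B-score means less thallium flux so channel inhibition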
KCNK3 inh = human KCNK3 channel inhibition, primary screen; O14649; CHO-KCNK3 thallium flux, FluxOR fluorescence; stronger effect = lower value; B-score at 10 µM; 340,000 compounds, 0.84% hits; AID 602410;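 active = B-score under library mean minus 4 SD, starting fluorescence ratio at most library mean plus 5 SD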;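 note: more negative B-score means stronger inhibition of thallium flux through KCNK3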
KCC2 secondary = KCC2 (human) modulation, secondary assay; shares compounds with KCC2 mod; HEK293-KCC2, thallium flux, FluoZin2 fluorescence; stronger effect = higher value; normalised thallium flux (F/F0 slope) at 10 µM; 3,700 compounds, 15% hits;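 active = thallium flux slope above the same plate's solvent-only control mean plus 3 SD; inconclusive = the two replicate wells disagree; inactive = no significant difference from solvent-only control wells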
KCC2 bumet counter = thallium flux despite bumetanide block in KCC2 cells, secondary assay 3. shares compounds with KCC2 mod. HEK293-KCC2 + bumetanide/ouabain, thallium flux FluoZin2; stronger effect = higher value. normalized thallium flux at 10 µM. 3,700 compounds, 49% hits. AID 1714;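 active = thallium entry rate above the same plate's blocked-transporter control wells by more than 3 SD; inconclusive = the two repeat wells disagree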;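 note: raw slope of fluorescence over initial fluorescence between 10 and 20 s after thallium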
KCC2 secondary2 = confirmation of human KCC2 transport modulators; shares compounds with KCC2 mod; HEK293-KCC2, thallium flux FluoZin2 fluorescence; actives lie on both sides; F/F0 rise rate, 10–20 s post-thallium; normalized thallium flux at 10 µM; 3,700 compounds, 23% hits; AID 1715;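 active = thallium flux slope more than 3 SD above or below the plate's solvent-only control mean, mostly below; inconclusive = the two repeat wells disagreed; inactive = no significant shift from solvent-only controls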;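 note: raw slope with 0.1% DMSO as baseline and bumetanide as block control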
HEK293 Tl flux = acts in parental HEK cells, KCC2 counter-screen. thallium flux rate (normalised fluorescence) at 10 µM. HEK293 parental cells, thallium flux FluoZin2, ouabain; baseline-ratio fluorescence slope, 10–20 s after thallium. shares compounds with KCC2 mod. 3,700 compounds, 46% hits;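 active = thallium flux rate significantly above the same plate's solvent-only control wells, beyond their mean plus 3 SD; inconclusive = the two replicate wells gave conflicting results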
KCC2 retest ouab = KCC2 (human) modulation, ouabain retest; shares compounds with KCC2 mod; HEK293-KCC2, thallium flux FluoZin2 fluorescence; bidirectional: low = inhibitor, high = activator; raw Tl+ flux slope (below DMSO = inhibition, above = activation) at 10 µM; 3,700 compounds, 48% hits;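 active = thallium flux slope beyond 3 SD from same-plate DMSO control mean in most replicates, usually higher, sometimes lower; inconclusive = repeat tests gave conflicting results; inactive = no significant difference from controls in most replicates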;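 note: slope of initial-normalized fluorescence between seconds 10 and 20 after thallium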
HEK counter2 = acts in parental HEK cells, second KCC2 counter-screen. HEK293 parental, thallium flux FluoZin-2 fluorescence slope. shares compounds with KCC2 mod. thallium flux slope at 10 µM. 3,700 compounds, 33% hits;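 active = thallium flux slope above the same plate's solvent-control mean plus 3 SD in both duplicate wells; inconclusive = duplicate wells that disagreed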;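 note: run without ouabain in cells lacking the KCC2 cotransporter; slope of fluorescence scaled to its starting value between 10 and 20 s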
* hit, by the source's call; i = inactive; ? = inconclusive; nt = no result given.

SMILES | hERG protect | KCNQ1 pot | KCC2 mod | KCNQ1 inh | KCNK9 inh | KCNK3 inh | KCC2 secondary | KCC2 bumet counter | KCC2 secondary2 | HEK293 Tl flux | KCC2 retest ouab | HEK counter2
CC(=O)Nc1cccc(-c2nnc(-c3ccc(C)cc3)o2)c1 | -6 | i | nt | i | i | i | nt | nt | nt | nt | nt | nt
c1cncc(-c2nc(NCC3CCCO3)c3ccccc3n2)c1 (stereo not drawn) | -6 | i | nt | i | i | i | nt | nt | nt | nt | nt | nt
Cc1ccc(Cn2ncc3c(N4CCN(c5ccccc5C)CC4)ncnc32)cc1 | -2 | i | 0.12 | i | i | i | nt | nt | nt | nt | nt | nt
O=C(NC(=S)Nc1ccc(-c2nc3ncccc3o2)cc1)c1ccccc1F | -6 | i | 4.7* | i | i | i | 0.0081 | 0.013* | 0.033 | 0.011* | ? | 0.011
C=CCn1c(O)c(N=NC(=S)Nc2ccc(OC)c(Cl)c2)c2ccccc21 | 5 | i | 21* | i | i | i | 0.0065 | 0.029* | 0.035 | 0.024* | 0.028* | 0.016*
C=C(C)CN=CC1(C)CCC(C)=CO1 (stereo not drawn) | nt | nt | nt | nt | nt | i | nt | nt | nt | nt | nt | nt
COc1ccc(/C(O)=C/Sc2nnc(Cc3ccccc3)o2)cc1 | -4 | i | -4.9* | i | i | i | 0.0063 | 0.0053 | 0.025* | 0.0065 | 0.013* | ?
COc1ccc(-c2cc(-c3ccccc3)nc(N)n2)c(O)c1 | nt | nt | nt | nt | nt | i | nt | nt | nt | nt | nt | nt
CC(O)CNc1nc(NCc2ccccc2)c2cnn(C)c2n1 (stereo not drawn) | 1 | i | nt | i | i | i | nt | nt | nt | nt | nt | nt
O=C(CSc1nnc(SCc2cccc3ccccc23)s1)c1ccc2c(c1)OCO2 | -8 | 8* | nt | i | i | i | ? | 0.028* | 0.04* | 0.034* | 0.032* | 0.035*
COCCN(C(=O)CSc1nc2ccccc2c(=O)n1CC(C)C)c1c(N)n(Cc2ccccc2)c(=O)[nH]c1=O | -6 | i | 13* | i | i | i | 0.012* | 0.054* | 0.037 | 0.024* | 0.05* | 0.016*
O=C(N/N=C/c1ccc(Br)s1)c1ccco1 | -6 | i | 7.1* | i | i | i | 0.011 | 0.011* | 0.035 | 0.016* | 0.024 | 0.013*
COc1ccc(-c2nnc(NC(=O)c3ccccc3C)o2)cc1 | -5 | i | 4.5* | i | i | i | 0.015* | 0.024* | 0.031 | 0.013* | 0.026 | ?
CCOC(=O)c1c(NC(=S)NCc2ccccc2)sc2c1CCN(C(=O)OCC)C2 | -9 | i | 4.7* | i | i | i | ? | 0.025* | 0.032 | 0.014* | 0.024 | 0.012*
O=[N+]([O-])c1cc(/C=N/NC(=S)Nc2ccccc2Cl)ccc1Cl | -1 | i | 7.8* | i | i | i | 0.0058 | 0.015* | 0.035 | 0.021* | 0.029* | 0.017*
COc1cccc(C(=O)COc2ccc3ccc(=O)oc3c2)c1 | -13 | i | -0.035 | i | i | i | nt | nt | nt | nt | nt | nt
CCN(CC)c1ccc2cc(-c3nc4ccccc4n3C)c(=O)oc2c1 | -10 | i | nt | i | i | i | 0.0044* | 0.00034* | 0.022* | 0.0037* | 0.0081* | ?
Cc1nc2scc(-c3ccc(Cl)cc3)c2c(=O)o1 | -5 | i | nt | i | i | i | 0.0094 | 0.0067 | 0.033 | 0.004 | 0.019 | 0.011
CCOc1ccc(C(Nc2cccnc2)c2cc(Cl)c3cccnc3c2O)cc1 (stereo not drawn) | -11 | i | 5* | 8* | i | i | 0.0089 | 0.014* | 0.034 | 0.018* | ? | 0.01
Cc1nc2c(c(=O)n1CCC1=CCCCC1)c1nc3ccccc3nc1n2/N=C/c1ccco1 | -20 | i | -5.8* | i | i | i | 0.0062 | 0.0046 | 0.029 | 0.0073 | 0.019 | 0.011
O=C(/C=C/c1ccccc1)NC(=S)Nc1ccc(N2CCOCC2)c(Cl)c1 | -11 | i | nt | i | i | i | nt | nt | nt | nt | nt | nt
O=[N+]([O-])c1ccccc1/C=N/n1c(C2CCCCC2)n[nH]c1=S | -9 | i | 11* | i | i | i | 0.0064 | 0.033* | 0.036 | 0.024* | 0.031* | 0.019*
O=C(/C=C/c1ccco1)N1CCN(c2ncccn2)CC1 | -4 | i | 0.33 | i | i | i | nt | nt | nt | nt | nt | nt
C=CCn1c(O)c(N=NC(=S)Nc2ccccc2C)c2cc(S(=O)(=O)N3CCOCC3)ccc21 | -2 | 9* | 14* | i | i | i | 0.013* | 0.072* | 0.036 | 0.02* | 0.029 | 0.015*
O=C(NC1CCCCC1)c1ccc(CN2CCOCC2)cc1 | nt | nt | -2.8* | nt | nt | i | 0.0098 | 0.0066 | 0.034 | 0.0078 | 0.022 | 0.011
SMILES | hERG protect | KCNQ1 pot | KCC2 mod | KCNQ1 inh | KCNK9 inh | KCNK3 inh | KCC2 secondary | KCC2 bumet counter | KCC2 secondary2 | HEK293 Tl flux | KCC2 retest ouab | HEK counter2
CCOC(=O)Cc1csc2nc(-c3ccccc3)nn12 | -2 | i | 0.58 | i | i | i | nt | nt | nt | nt | nt | nt
Cn1nc(-c2ccccc2)c(C(O)c2ccc(Cl)cc2)c1Cl (stereo not drawn) | -12 | i | -1.5 | i | i | i | nt | nt | nt | nt | nt | nt
Cc1c(C(=O)NC2CCCCC2)sc2ncnc(N3CCN(c4ccccc4)CC3)c12 | -10 | i | nt | i | i | i | nt | nt | nt | nt | nt | nt
CC1c2cc3c(cc2CCN1S(=O)(=O)c1ccccc1)OCCCO3 (stereo not drawn) | -6 | i | nt | i | i | i | nt | nt | nt | nt | nt | nt
COC(=O)c1ccc(CN(c2ccccn2)S(=O)(=O)c2ccccc2)cc1 | -12 | i | 0.36 | i | i | i | nt | nt | nt | nt | nt | nt
CCc1ccc(S(=O)(=O)NC(=S)NC2CCCCC2)cc1 | 21* | 23* | 32* | i | i | i | 0.026* | 0.071* | ? | 0.05* | 0.06* | 0.018*
CCN(CCCn1c(=S)[nH]c2ccc(N3CCOCC3)cc2c1=O)c1ccccc1 | -11 | i | 4.9* | i | i | i | 0.012* | 0.017* | 0.03 | 0.0095* | 0.052* | 0.011*
CCn1c(SCC(=O)NC2CC2)nnc1-c1ccc(F)cc1 | -5 | i | nt | i | i | i | nt | nt | nt | nt | nt | nt

High-throughput results from PubChem.
